Our source for the inhibition and TGI values is ChEMBL document CHEMBL4014339, “Discovery of 1,4-Benzodiazepine-2,5-dione (BZD) Derivatives as Dual Nucleotide Binding Oligomerization Domain Containing 1/2 (NOD1/NOD2) Antagonists Sensitizing Paclitaxel (PTX) To Suppress Lewis Lung Carcinoma (LLC) Growth in Vivo” (J Med Chem, 2017).

The target of assay [1] is T1, Nucleotide-binding oligomerization domain-containing protein 1 (Homo sapiens) (UniProt Q9Y239).
T1 sequence (whole entry): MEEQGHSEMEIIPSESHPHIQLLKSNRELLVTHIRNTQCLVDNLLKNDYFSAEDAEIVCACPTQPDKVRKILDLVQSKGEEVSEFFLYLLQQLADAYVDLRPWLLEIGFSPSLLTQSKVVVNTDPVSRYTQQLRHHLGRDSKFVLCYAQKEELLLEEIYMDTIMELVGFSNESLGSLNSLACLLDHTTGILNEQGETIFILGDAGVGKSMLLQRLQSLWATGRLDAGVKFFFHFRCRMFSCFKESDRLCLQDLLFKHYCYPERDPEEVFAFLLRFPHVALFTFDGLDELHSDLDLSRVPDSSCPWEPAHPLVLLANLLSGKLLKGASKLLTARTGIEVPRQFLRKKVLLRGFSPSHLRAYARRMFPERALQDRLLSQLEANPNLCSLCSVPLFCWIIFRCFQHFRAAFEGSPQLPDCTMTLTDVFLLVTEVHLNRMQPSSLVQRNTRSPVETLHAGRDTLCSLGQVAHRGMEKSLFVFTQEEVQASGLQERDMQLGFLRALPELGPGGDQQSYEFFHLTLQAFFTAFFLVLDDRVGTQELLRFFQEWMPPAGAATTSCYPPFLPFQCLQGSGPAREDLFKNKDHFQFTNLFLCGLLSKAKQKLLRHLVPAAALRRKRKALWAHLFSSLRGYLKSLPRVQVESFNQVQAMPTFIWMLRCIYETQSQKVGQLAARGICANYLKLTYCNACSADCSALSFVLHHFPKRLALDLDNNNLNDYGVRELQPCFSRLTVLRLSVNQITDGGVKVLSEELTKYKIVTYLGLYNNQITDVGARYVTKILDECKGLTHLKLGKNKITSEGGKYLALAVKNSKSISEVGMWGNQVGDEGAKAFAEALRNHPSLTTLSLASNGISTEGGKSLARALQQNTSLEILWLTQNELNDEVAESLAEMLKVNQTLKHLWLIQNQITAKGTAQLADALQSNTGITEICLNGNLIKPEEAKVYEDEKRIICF
Description: Antagonist activity at human NOD1 expressed in HEK-Blue cells assessed as inhibition of C12-iE-DAP-stimulated cell activation at 10 uM preincubated for 3 hrs followed by C12-iE-DAP addition measured after 20 hrs by SEAP reporter gene assay. It counts as cell-based. A digest of the protocol:
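HEK-Blue hNOD1 or hNOD2 cells preincubated with compound 3 h, then stimulated 20 h with C12-iE-DAP 50 ng/mL (NOD1) or MDP 100 ng/mL (NOD2); SEAP in supernatant quantified. Primary screen at 10 μM, hits repeated in triplicate; IC50 from dose-response, mean ± SD (n = 3), only for compounds reaching ≥50% inhibition at the screening concentration.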

Assay [2] has as its target T1, Nucleotide-binding oligomerization domain-containing protein 1 (Homo sapiens). Description: Antagonist activity at human NOD1 expressed in HEK-blue cells assessed as inhibition of C12-iE-DAP-stimulated cell activation at 5 uM preincubated for 3 hrs followed by C12-iE-DAP addition measured after 20 hrs by SEAP reporter gene assay. It counts as cell-based. Background: Reporter assays use an easily measured gene product as a stand-in for the process of interest.

Assay [3] concerns the target Toll-like receptor 2 (Homo sapiens) (UniProt O60603). Description: Inhibition of human TLR2 expressed in HEK-Blue cells assessed as reduction in Pam3CSK4-stimulated SEAP release preincubated for 3 hrs followed by Pam3CSK4 addition measured after 20 hrs by spectrophotometric analysis. It counts as cell-based.
Assay [4] addresses Tumor necrosis factor (Homo sapiens) (UniProt P01375). Description: Inhibition of recombinant human TNFalpha expressed in HEK-Blue cells assessed as reduction in SEAP release preincubated for 3 hrs measured after 20 hrs by spectrophotometric analysis. It counts as cell-based.
For assay [5], the target named is T1, Nucleotide-binding oligomerization domain-containing protein 1 (Homo sapiens). The assay can be described thus: Inhibition of NOD1 in human PBMC-derived macrophages assessed as reduction in C12-iE-DAP-stimulated TNFalpha mRNA expression at 10 uM preincubated for 1 hr followed by C12-iE-DAP stimulation for 90 mins by RT-qPCR analysis. A digest of the protocol:
(§1)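 Human CD14+ monocytes from donor PBMC, differentiated 7 days with M-CSF 20 ng/mL to macrophages; 1.0 × 10^6 cells pretreated 1 h with compound (final 0.1% DMSO), then C12-iE-DAP 500 ng/mL or MDP 5 μg/mL for 90 min. IL-6/TNF-α mRNA by qRT-PCR, normalized to GAPDH; stimulated response set to 100%.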
(In general: In qPCR the cycle at which signal appears reflects the starting amount.)

Assay [6] deals with T2, Nucleotide-binding oligomerization domain-containing protein 2 (Homo sapiens, UniProt Q9HC29). Description: Inhibition of NOD2 in human PBMC-derived macrophages assessed as reduction in MDP-stimulated IL6 mRNA expression at 10 uM preincubated for 1 hr followed by MDP stimulation for 90 mins by RT-qPCR analysis. In outline:
as §1

For assay [7], the target named is T2, Nucleotide-binding oligomerization domain-containing protein 2. Description: Inhibition of NOD2 in human PBMC-derived macrophages assessed as reduction in MDP-stimulated IL6 mRNA expression preincubated for 1 hr followed by MDP stimulation for 90 mins by RT-qPCR analysis. A digest of the protocol:
as §1

For assay [8] the target is unchanged. The assay can be described thus: Inhibition of NOD2 in human PBMC-derived macrophages assessed as reduction in MDP-stimulated TNFalpha mRNA expression preincubated for 1 hr followed by MDP stimulation for 90 mins by RT-qPCR analysis. A digest of the protocol:
as §1

The target in assay [9] is T1, Nucleotide-binding oligomerization domain-containing protein 1 (Homo sapiens). Description: Inhibition of human NOD1 expressed in HEK293 cells assessed as reduction in C12-iE-DAP-stimulated IL8 secretion preincubated with compound followed by C12-iE-DAP stimulation measured after 24 hrs by ELISA. It counts as cell-based.
The target of assay [10] is T2, Nucleotide-binding oligomerization domain-containing protein 2. Description: Inhibition of human NOD2 expressed in HEK293 cells assessed as reduction in MDP-stimulated IL8 secretion preincubated with compound followed by MDP stimulation measured after 24 hrs by ELISA. It counts as cell-based.
In assay [11] the target is T1, Nucleotide-binding oligomerization domain-containing protein 1 (Homo sapiens). Description: Inhibition of NOD1 in human THP1 cells assessed as suppression of C12-iE-DAP-stimulated p38 phosphorylation at 1 to 10 uM preincubated for 1 hr followed by C12-iE-DAP stimulation after 45 mins by Western blot analysis. It counts as cell-based. In outline:
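PMA (20 ng/mL, 48 h)-differentiated THP1 macrophages rested 24 h in PMA-free medium, serum-starved (0.1% FBS) overnight, pretreated 1 h with compound, stimulated 45 min with C12-iE-DAP 50 ng/mL. Lysates run on 8% SDS-PAGE, immunoblotted for phospho and total RIP2, p38, JNK, ERK and IκBα.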
For orientation: In western blotting, separated proteins are transferred to a membrane and probed.

For assay [12], the system named is Lewis lung carcinoma cell line. Description: Antitumor activity against mouse LLC cells implanted in C57BL/6 mouse assessed as tumor weight inhibition at 20 mg/kg, iv administered daily measured 11 days after tumor implantation. It counts as functional, organism-based.
For assay [13], the target named is T1, Nucleotide-binding oligomerization domain-containing protein 1 (Homo sapiens). The assay can be described thus: Inhibition of NOD1 in human PBMC-derived macrophages assessed as reduction in C12-iE-DAP-stimulated p38 phosphorylation at 1 to 10 uM preincubated for 1 hr followed by C12-iE-DAP stimulation for 45 mins by Western blot analysis.
In assay [14] the target is T2, Nucleotide-binding oligomerization domain-containing protein 2. Description: Inhibition of human NOD2 expressed in HEK293 cells assessed as reduction of MDP-mediated decrease in IkBalpha levels preincubated for 1 hr followed by MDP addition measured after 1 hr by Western blot analysis.

Structures are written as SMILES. Active and inactive are the calls of the source. No cut-off for these calls is given here.

T2 sequence (Q9HC29 whole entry, the tested form may be a part): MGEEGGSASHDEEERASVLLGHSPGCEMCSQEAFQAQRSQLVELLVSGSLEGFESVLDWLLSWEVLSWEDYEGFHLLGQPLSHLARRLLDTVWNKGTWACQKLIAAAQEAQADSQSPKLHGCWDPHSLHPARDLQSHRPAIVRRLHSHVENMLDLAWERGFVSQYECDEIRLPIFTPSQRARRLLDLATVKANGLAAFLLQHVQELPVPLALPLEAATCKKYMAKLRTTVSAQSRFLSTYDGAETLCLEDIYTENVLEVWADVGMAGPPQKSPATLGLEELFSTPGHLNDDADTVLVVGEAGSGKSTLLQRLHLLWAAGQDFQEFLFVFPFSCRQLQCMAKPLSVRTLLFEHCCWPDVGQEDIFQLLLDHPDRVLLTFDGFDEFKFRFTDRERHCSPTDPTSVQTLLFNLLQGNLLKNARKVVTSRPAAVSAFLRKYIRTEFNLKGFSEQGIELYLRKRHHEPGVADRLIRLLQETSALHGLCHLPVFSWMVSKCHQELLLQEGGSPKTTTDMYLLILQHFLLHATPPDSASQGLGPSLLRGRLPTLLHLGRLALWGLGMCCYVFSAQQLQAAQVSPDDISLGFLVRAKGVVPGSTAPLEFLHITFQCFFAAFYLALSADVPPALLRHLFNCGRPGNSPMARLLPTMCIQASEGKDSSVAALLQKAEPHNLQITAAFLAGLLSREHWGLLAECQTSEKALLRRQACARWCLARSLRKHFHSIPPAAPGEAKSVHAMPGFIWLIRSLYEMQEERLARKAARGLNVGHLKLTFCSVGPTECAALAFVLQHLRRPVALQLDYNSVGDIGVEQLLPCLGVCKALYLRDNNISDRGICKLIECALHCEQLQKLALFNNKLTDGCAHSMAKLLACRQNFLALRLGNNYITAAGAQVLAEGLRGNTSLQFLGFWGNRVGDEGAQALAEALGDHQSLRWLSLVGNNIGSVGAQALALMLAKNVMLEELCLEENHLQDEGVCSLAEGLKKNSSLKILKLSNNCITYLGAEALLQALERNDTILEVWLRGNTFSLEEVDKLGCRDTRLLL
Tumor necrosis factor (Homo sapiens), sequence (P01375 whole entry, the tested form may be a part): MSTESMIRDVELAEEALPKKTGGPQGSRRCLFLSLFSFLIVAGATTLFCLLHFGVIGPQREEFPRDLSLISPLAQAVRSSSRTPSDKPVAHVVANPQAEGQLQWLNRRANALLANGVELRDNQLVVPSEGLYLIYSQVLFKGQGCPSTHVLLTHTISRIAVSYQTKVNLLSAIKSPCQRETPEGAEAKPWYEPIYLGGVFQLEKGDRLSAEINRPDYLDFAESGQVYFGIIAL
Toll-like receptor 2 (Homo sapiens), sequence (O60603 whole entry): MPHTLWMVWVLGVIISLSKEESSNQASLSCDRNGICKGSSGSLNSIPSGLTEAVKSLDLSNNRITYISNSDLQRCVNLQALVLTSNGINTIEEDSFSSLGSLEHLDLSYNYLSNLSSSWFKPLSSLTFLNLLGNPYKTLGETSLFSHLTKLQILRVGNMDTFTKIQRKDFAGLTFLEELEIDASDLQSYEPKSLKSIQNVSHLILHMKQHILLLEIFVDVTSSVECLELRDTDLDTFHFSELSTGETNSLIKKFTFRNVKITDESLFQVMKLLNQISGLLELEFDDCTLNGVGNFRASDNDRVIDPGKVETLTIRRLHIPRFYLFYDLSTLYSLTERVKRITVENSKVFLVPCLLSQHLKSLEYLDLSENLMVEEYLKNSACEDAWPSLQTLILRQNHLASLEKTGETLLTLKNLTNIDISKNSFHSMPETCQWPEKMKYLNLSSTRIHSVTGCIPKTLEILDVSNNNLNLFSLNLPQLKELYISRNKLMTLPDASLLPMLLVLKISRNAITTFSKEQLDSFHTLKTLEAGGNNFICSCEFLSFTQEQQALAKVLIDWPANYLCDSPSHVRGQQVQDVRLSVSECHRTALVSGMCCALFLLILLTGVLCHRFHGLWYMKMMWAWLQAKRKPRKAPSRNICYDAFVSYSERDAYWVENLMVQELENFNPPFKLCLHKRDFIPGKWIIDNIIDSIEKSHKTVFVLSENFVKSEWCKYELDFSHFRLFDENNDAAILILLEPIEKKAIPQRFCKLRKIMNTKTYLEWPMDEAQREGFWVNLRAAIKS

For the molecule `CCCNC(=O)CC[C@H]1NC(=O)c2cc(Oc3cccc(N(C)C)c3)c(NC(=O)COCc3ccccc3)cc2NC1=O`, the inhibition (usually how much of the control response was suppressed) in [1] was 86.2%; in [2] it was 77.7%; in [5] it was 35.2%; in [7], “Dose-dependent effect”; in assay [8], “Dose-dependent effect”; in assay [9], “Dose-dependent effect”. In addition, the inhibition result in assay [10] and in assay [14] was “Dose-dependent effect” each time. Also, the inhibition entry in assay [3] and in assay [4] was “inactive” each time. For the same molecule, the inhibition result in assay [6], in assay [11] and in [13] was “Active” in each case. In assay [12], the TGI entry was “inactive”.
